Each block holds one compound with its values, some of them ahead of it. The source made the active and inactive calls. The calls are words filed in the database; no cut-off is given here.
What was measured:
MM1.S = assay: Cytotoxicity against human MM1S cells after 48 hrs by MTT assay; assay type: functional, cell-based
Method in brief: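 MM1.S myeloma cells (DEPTOR-over-expressing) in 48 h MTT: 1–2 × 10^4 cells per well, graded compound concentrations, formazan at 570 nm. Quadruplicate wells; survival as % of DMSO control; IC50 derived from the concentration range.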

RPMI-8226 [1] = assay: Cytotoxicity against human RPMI8226 cells after 48 hrs by MTT assay; assay type: functional, cell-based; conditions: RPMI-8226, 48 h
Method in brief: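 MTT in RPMI-8226 cells: 1–2 × 10^4 cells per well in complete medium, exposed 48 h to a range of compound concentrations. MTT reduction to formazan read at 570 nm. Quadruplicate wells per group; OD given as % of DMSO-only control set at 100%. IC50 taken from the concentration series.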

[2] = Therapeutic index, ratio of IC50 for PBL (unknown origin) to IC50 for human RPMI8226 cells
Method in brief: (§1)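 Normal peripheral blood lymphocytes tested head-to-head with 8226 myeloma cells in 48 h MTT assays. […] Therapeutic index = IC50(PBL)/IC50(8226).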

[3] = molecular target: DEP domain-containing mTOR-interacting protein (Homo sapiens) (UniProt Q8TB45); assay: Inhibition of mTOR binding to DEPTOR in human RPMI8226 cells assessed as increase in mTORC1-associated p70 phosphorylation at 1 uM after 6 hrs by Western blot analysis; assay type: cell-based
Method in brief: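 8226 cells exposed 6 h to compound, DMSO in untreated controls. Lysates run on 12.5% SDS-PAGE, transferred to PVDF, probed for phospho- and total p70. Densitometric phospho/total ratio expressed as fold versus parent compound B set at 1; mean ± SD, n = 4.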

[4] = molecular target: DEP domain-containing mTOR-interacting protein (Homo sapiens) (UniProt Q8TB45); assay: Inhibition of mTOR binding to DEPTOR in human RPMI8226 cells assessed as increase in mTORC1-associated p70 phosphorylation at […] after 6 hrs by Western blot analysis; assay type: cell-based
RPMI-8226 [5] = assay: Induction of apoptosis in human RPMI8226 cells assessed as caspase3 activation at 0.12 to 2 uM after 48 hrs by cytofix/cytoperm staining based flow cytometry; assay type: functional, cell-based
Method in brief: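 Caspase-3 flow cytometry 48 h after drug exposure of 8226 cells. 10^6 cells washed in PBS, fixed and permeabilized in cytofix/cytoperm, stained 30 min with PE-conjugated anti-active-caspase-3 (1:5 dilution). % apoptosis = drug-treated minus DMSO-control positives; mean ± SD, n = 4.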

PBL = assay: Cytotoxicity against PBL (unknown origin) after 48 hrs by MTT assay; assay type: cell-based; method in brief: as §1
[6] = molecular target: DEP domain-containing mTOR-interacting protein (Homo sapiens) (UniProt Q8TB45); assay: Inhibition of DEPTOR in human RPMI8226 cells assessed as upregulation of mTORC1-dependant p21 expression at 0.5 to 2 uM after 6 hrs by Western blot analysis; assay type: cell-based
RPMI-8226 [7] = assay: Cytotoxicity against RAPTOR knockdown human RPMI8226 cells at 0.12 to 1 uM after 48 hrs by MTT assay; assay type: functional, cell-based
Method in brief: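 8226 cells infected with lentivirus carrying shRAPTOR or control shSCRAMBLE, knockdown confirmed by immunoblot. Cells then incubated with increasing compound concentrations; MTT read-out after 48 h, formazan at 570 nm, as % of DMSO control.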

[8] = molecular target: DEP domain-containing mTOR-interacting protein (Homo sapiens) (UniProt Q8TB45); assay: Inhibition of mTOR binding to DEPTOR in human RPMI8226 cells at 0.5 uM treated 6 hrs followed by DEPTOR immunoprecipitation by immunoblotting analysis; assay type: cell-based
Method in brief: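 Co-immunoprecipitation: 8226 cells treated 6 h with DMSO or 0.5 µM compound. DEPTOR immunoprecipitated; precipitates immunoblotted for DEPTOR and bound mTOR.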

[9] = molecular target: DEP domain-containing mTOR-interacting protein (Homo sapiens) (UniProt Q8TB45); assay: Inhibition of mTOR binding to DEPTOR in human RPMI8226 cells at 1 uM treated 6 hrs followed by DEPTOR immunoprecipitation by immunoblotting analysis; assay type: cell-based
Method in brief: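 RPMI8226 myeloma cells exposed to compound or DMSO for 6 h; DEPTOR immunoprecipitated from cell extracts, and precipitates immunoblotted for DEPTOR and co-precipitated mTOR. Proteins resolved by 12.5% SDS-PAGE, transferred to PVDF and detected with specific antibodies.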

Chain of DEP domain-containing mTOR-interacting protein (Homo sapiens) (Q8TB45 whole entry, the tested form may be a part): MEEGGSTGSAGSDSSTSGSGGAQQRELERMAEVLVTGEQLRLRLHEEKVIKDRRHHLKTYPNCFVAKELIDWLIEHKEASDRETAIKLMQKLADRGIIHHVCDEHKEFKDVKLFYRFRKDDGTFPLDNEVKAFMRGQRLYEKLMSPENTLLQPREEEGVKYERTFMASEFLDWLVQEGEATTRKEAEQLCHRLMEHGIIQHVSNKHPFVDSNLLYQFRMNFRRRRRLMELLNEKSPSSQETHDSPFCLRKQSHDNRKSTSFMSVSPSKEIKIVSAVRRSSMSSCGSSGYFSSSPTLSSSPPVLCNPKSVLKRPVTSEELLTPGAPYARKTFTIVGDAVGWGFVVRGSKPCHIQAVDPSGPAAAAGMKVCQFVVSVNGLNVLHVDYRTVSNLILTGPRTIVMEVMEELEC

SMILES: Fc1cccc(NN=C2c3ccccc3-c3ccccc32)c1
- IC50 (MM1.S): > 5 µM
- IC50 (RPMI-8226 [1]): > 5 µM

SMILES: ClC1=C(Cl)C(Cl)=C(Cl)C1=NNc1cc(Cl)cc(Cl)c1
- IC50 (MM1.S): 2 µM
- IC50 (RPMI-8226 [1]): 0.8 µM

SMILES: O=C(c1ccccc1)N(N=C1C(Cl)=C(Cl)C(Cl)=C1Cl)C(=O)c1ccccc1
- IC50 (MM1.S): 2 µM
- IC50 (RPMI-8226 [1]): 0.8 µM

SMILES: Fc1cccc(NN=C2C(Cl)=C(Cl)C(Cl)=C2Cl)c1
- IC50 (MM1.S): 1.5 µM
- IC50 (RPMI-8226 [1]): 0.5 to 0.6 µM

- inhibition [3]: Active
- inhibition [4]: Active
- inhibition [6]: Active
SMILES: CC(C)(C)C(=O)NN=C1C(Cl)=C(Cl)C(Cl)=C1Cl
- Ratio IC50 [2]: 14
- Activity (RPMI-8226 [5]): Active
- IC50 (PBL): 1.25 µM
- IC50 (MM1.S): 2 µM
- IC50 (RPMI-8226 [1]): 0.09 to 0.12 µM

SMILES: Cc1cccc(NN=C2C(Cl)=C(Cl)C(Cl)=C2Cl)c1
- IC50 (MM1.S): > 3 µM
- IC50 (RPMI-8226 [1]): 2 µM

SMILES: NN=C1c2ccccc2-c2ccccc21
- IC50 (RPMI-8226 [1]): > 5 µM

SMILES: COc1cccc(NN=C2C(Cl)=C(Cl)C(Cl)=C2Cl)c1
- IC50 (MM1.S): > 3 µM
- IC50 (RPMI-8226 [1]): > 3 µM

SMILES: Fc1ccccc1NN=C1C(Cl)=C(Cl)C(Cl)=C1Cl
- IC50 (MM1.S): > 3 µM
- IC50 (RPMI-8226 [1]): > 3 µM

- inhibition [3]: Active
- inhibition [4]: Active
- inhibition [6]: Active
SMILES: O=C(c1ccc(F)cc1)N(N=C1C(Cl)=C(Cl)C(Cl)=C1Cl)C(=O)c1ccc(F)cc1
- Ratio IC50 [2]: 10
- Activity (RPMI-8226 [5]): Active
- IC50 (PBL): 2 µM
- IC50 (MM1.S): 0.3 µM
- IC50 (RPMI-8226 [1]): 0.2 to 0.25 µM

SMILES: NN=c1c2ccccc2oc2ccccc12
- IC50 (MM1.S): > 5 µM
- IC50 (RPMI-8226 [1]): > 5 µM

- inhibition [3]: Active
- inhibition [4]: Active
- inhibition [8]: Active
SMILES: Fc1ccc(NN=C2C(Cl)=C(Cl)C(Cl)=C2Cl)cc1
- Activity (RPMI-8226 [7]): inactive
- Ratio IC50 [2]: 33
- Activity (RPMI-8226 [5]): Active
- IC50 (PBL): 20 µM
- IC50 (MM1.S): 1.3 µM
- IC50 (RPMI-8226 [1]): 0.6 to 0.7 µM

SMILES: NN=C1C(Cl)=C(Cl)C(Cl)=C1Cl
- inhibition [9]: Active
- Ratio IC50 [2]: 14.3
- inhibition [3]: Active
- inhibition [8]: inactive
- Activity (RPMI-8226 [5]): Active
- IC50 (PBL): 20 µM
- IC50 (MM1.S): 3 µM
- IC50 (RPMI-8226 [1]): 1.3 to 1.5 µM

SMILES: C#CC(C)(C)OC(=O)NN=C1C(Cl)=C(Cl)C(Cl)=C1Cl
- IC50 (RPMI-8226 [1]): > 5 µM

SMILES: C#CCOC(=O)NN=C1C(Cl)=C(Cl)C(Cl)=C1Cl
- IC50 (RPMI-8226 [1]): 0.8 µM
